Assays:
[1] = test system: MCF7; test: Anticancer activity against human MCF7 cells; format: functional
Outline: (§1)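 Values come from the NCI 60-cell-line human tumour panel, run on a single analog. Cytostatic and cytotoxic responses were read for each cell line across graded molar concentrations of that compound.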

[2] = Anticancer activity against human UO31 cells; format: functional
Outline: (§2)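 Assayed in the NCI Cancer-60 human tumour cell line panel, with activity read across several log-step concentrations.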

[3] = Anticancer activity against human LOXIMVI cells; format: functional; conditions: LOX IMVI; outline: as §1
[4] = test system: T47D; test: Anticancer activity against human T47D cells; format: functional; outline: as §1
[5] = test system: L1210; test: Cytostatic activity against mouse L1210 cells assessed as inhibition of cell proliferation after 48 hrs by coulter counting analysis; format: functional, cell-based; conditions: Mus musculus, L1210, 48 h
Outline: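 Anti-proliferative screen in murine leukemia L1210, human T-lymphocyte CEM and human cervix carcinoma HeLa cultures. The value reported is the IC50, the concentration that inhibits cell proliferation by 50%.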

[6] = test system: NCI-H226; test: Anticancer activity against human NCI-H226 cells; format: functional; outline: as §1
[7] = test system: NCI-H522; test: Anticancer activity against human NCI-H522 cells; format: functional; outline: as §1
[8] = Anticancer activity against human OVCAR3 cells; format: functional; outline: as §1
[9] = test system: SW-620; test: Anticancer activity against human SW620 cells; format: functional; outline: as §1
[10] = test system: HCT-116; test: Anticancer activity against human HCT116 cells; format: functional; outline: as §1
[11] = Anticancer activity against human UACC257 cells; format: functional; outline: as §2
[12] = test system: SNB-75; test: Anticancer activity against human SNB75 cells; format: functional; outline: as §1
[13] = Anticancer activity against human RXF393 cells; format: functional; outline: as §1
[14] = test system: SR; test: Anticancer activity against human SR cells; format: functional; outline: as §1
[15] = test system: HL-60; test: Anticancer activity against human HL60 (TB) cells; format: functional
Outline: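 Run within the broad NCI-60 human tumour cell line panel screen of the National Cancer Institute.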

[16] = test system: CAKI-1; test: Anticancer activity against human Caki1 cells; format: functional
[17] = test system: IGROV-1; test: Anticancer activity against human IGROV1 cells; format: functional; outline: as §1
[18] = test system: M14; test: Anticancer activity against human M14 cells; format: functional; outline: as §1
[19] = test system: A549; test: Anticancer activity against human A549/ATCC cells; format: functional; outline: as §1
[20] = Anticancer activity against human HOP92 cells; format: functional; outline: as §1
[21] = read-out: pLC50 (the source's name) (converted)

**Q.** Which results are given for `CC(C)(C)OC(=O)N[C@@H](Cc1ccccc1)C(=O)N(Cc1ccccc1)C1(C(=O)NCc2ccccc2)CCN(Cc2ccccc2)CC1`?
**A.** GI50 [1]: 2.82 µM; CC50 [1, 21]: > 100 µM; TGI ([1]; read-out: pTGI (converted)): 19.1 µM; GI50 ([2]; UO-31): 2.14 µM; CC50 ([2]; UO-31, read-out: pLC50 (the source's name) (converted)): > 100 µM; TGI ([2]; UO-31, read-out: pTGI): > 100 µM; GI50 [3]: 3.63 µM; CC50 [3, 21]: > 100 µM; TGI ([3]; read-out: pTGI (converted)): 21.4 µM; GI50 [4]: 2.88 µM; CC50 [4, 21]: > 100 µM; TGI ([4]; read-out: pTGI): > 100 µM; IC50 [5]: 3.5 µM; GI50 [6]: 3.24 µM; CC50 [6, 21]: > 100 µM; TGI ([6]; read-out: pTGI): > 100 µM; GI50 [7]: 3.98 µM; CC50 [7, 21]: > 100 µM; TGI ([7]; read-out: pTGI): > 100 µM; GI50 ([8]; OVCAR-3): 3.98 µM; CC50 ([8]; OVCAR-3, read-out: pLC50 (the source's name) (converted)): > 100 µM; TGI ([8]; OVCAR-3, read-out: pTGI): > 100 µM; GI50 [9]: 3.47 µM; CC50 [9, 21]: > 100 µM; TGI ([9]; read-out: pTGI): > 100 µM; GI50 [10]: 2.4 µM; CC50 [10, 21]: > 100 µM; TGI ([10]; read-out: pTGI (converted)): 10 µM; GI50 ([11]; UACC-257): 2.57 µM; CC50 ([11]; UACC-257, read-out: pLC50 (the source's name) (converted)): > 100 µM; TGI ([11]; UACC-257, read-out: pTGI): > 100 µM; GI50 [12]: 2.95 µM; CC50 [12, 21]: > 100 µM; TGI ([12]; read-out: pTGI): > 100 µM; GI50 ([13]; RXF 393): 3.09 µM; CC50 ([13]; RXF 393, read-out: pLC50 (the source's name) (converted)): > 100 µM; TGI ([13]; RXF 393, read-out: pTGI): > 100 µM; GI50 [14]: 2.34 µM; CC50 [14, 21]: > 100 µM; TGI ([14]; read-out: pTGI (converted)): 7.59 µM; GI50 [15]: 2.51 µM; CC50 [15, 21]: > 100 µM; TGI ([15]; read-out: pTGI (converted)): 6.17 µM; GI50 [16]: 2.34 µM; CC50 [16, 21]: > 100 µM; TGI ([16]; read-out: pTGI): > 100 µM; GI50 [17]: 5.75 µM; CC50 [17, 21]: > 100 µM; TGI ([17]; read-out: pTGI): > 100 µM; GI50 [18]: 2.63 µM; CC50 [18, 21]: > 100 µM; TGI ([18]; read-out: pTGI (converted)): 44.7 µM; GI50 [19]: 3.89 µM; CC50 [19, 21]: > 100 µM; TGI ([19]; read-out: pTGI): > 100 µM; GI50 ([20]; HOP-92): 1.45 µM; CC50 ([20]; HOP-92, read-out: pLC50 (the source's name) (converted)): > 100 µM; TGI ([20]; HOP-92, read-out: pTGI (converted)): 5.37 µM

Reference: ChEMBL document CHEMBL3286189, “Discovery and SAR studies of a novel class of cytotoxic 1,4-disubstituted piperidines via Ugi reaction” (Eur J Med Chem, 2014)
